Assay results published in PubChem BioAssay AID2764 (Sanford-Burnham Center for Chemical Genomics, 2010).
This is one part of the list. Calls of active or inactive are those of the source.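 How the source made its calls: active means activation above 40%, taking the highest of four retests; inactive means the rest.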

Target: Apelin receptor (Homo sapiens) (UniProt P35414)
Experiment: agonists of human apelin receptor APJ, confirmation, cell-based, single concentration, CHO-K1, beta-arrestin, luminescence (AID 2764);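 further: plate controls were DMSO wells for no effect and apelin-13 at 10 nM for full effect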
Conditions: CHO-K1 APJ PathHunter beta-arrestin, at 20 µM, hits give high values
Procedure, shortened: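 doses = single dose, compounds 20 µM final, 1% DMSO | assay system = CHO-K1 AGTRL-1 (APJ) PathHunter cells, ProLink-APJ, EA-beta-arrestin fusions | signal = luminescence, enzyme-fragment complementation | timing = overnight cell seeding, 90 min compound exposure at 25 °C, 60 min detection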

Apelin receptor (Homo sapiens), sequence (P35414 whole entry, looked up): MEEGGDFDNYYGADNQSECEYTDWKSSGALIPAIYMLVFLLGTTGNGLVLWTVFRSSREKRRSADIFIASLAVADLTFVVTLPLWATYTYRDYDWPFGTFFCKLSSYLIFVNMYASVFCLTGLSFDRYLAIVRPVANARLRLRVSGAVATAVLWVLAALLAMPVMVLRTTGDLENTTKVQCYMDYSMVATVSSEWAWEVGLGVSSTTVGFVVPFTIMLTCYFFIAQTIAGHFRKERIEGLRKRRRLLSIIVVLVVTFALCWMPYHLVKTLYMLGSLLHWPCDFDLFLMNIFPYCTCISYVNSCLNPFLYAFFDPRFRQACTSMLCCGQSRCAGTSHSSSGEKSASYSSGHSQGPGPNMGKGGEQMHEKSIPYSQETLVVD

activation, inactive:
COc1cc(NC(=O)C2=C(C)OCCS2)c(Cl)cc1C(=O)NCCN1CCN(C)CC1 11.7%, CCOc1cc2[nH]c(=S)n(CCCN3CCCC3=O)c(=O)c2cc1OCC 20.1%, CCC(C)(C)C1CCC(=NNC(=O)c2ccc(Br)o2)CC1 (configuration not stated) 12.3%, Cc1ccccc1-n1nnc2c(=O)oc3ccccc3c21 7.92%, O=C(CSc1nc(Nc2ccccc2)nc(N2CCOCC2)n1)Nc1cc(Cl)ccc1O 15.9%, CC1=C/C(=N\OS(=O)(=O)c2ccccc2)C=CC1=O 30.6%, COc1ccc(C(=O)O/N=C(\N)Cc2ccc(Cl)cc2Cl)cc1OC 24.9%, CCCCCCc1cc2cc(-c3nnc(-c4ccccc4)o3)c(=O)oc2cc1O -0.485%, CC(=O)N1CCCc2cc(S(=O)(=O)N3CCCC(C(=O)N4CCN(c5cccc(Cl)c5)CC4)C3)ccc21 (configuration not stated) 27.4%, CCCc1ccc(OCc2ccc(C(=O)N/N=C/c3cccc([N+](=O)[O-])c3)o2)c(OC)c1 19.3%, Cc1ccc2nc(-c3ccc(NC(=O)c4cccnc4)cc3)oc2c1 18.4%, Nc1nc(-c2sc3nc4c(cc3c2N)CCCC4)nc(N2CCOCC2)n1 15%
